What was measured:
[1] = Cardiotoxicity was measured by using Neonatal rat heart myocyte assay; type: toxicity, tissue-based
Summary of the method: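 Neonatal rat heart myocytes in culture, 1 h drug exposure; cytotoxicity taken as the concentration lowering the ATP/protein ratio to 0.5, reported as IC50.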

L1210 [2] = assay: Anti-tumor activity against murine L1210 sensitive cell line by using MTT assay; type: functional, cell-based; conditions: Mus musculus
OVCAR-3 = assay: Anti-tumor activity against human OVCAR-3 ovarian cancer cell lines by using MTT assay; type: functional, cell-based
Summary of the method: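 Human tumor lines (A375 melanoma; OVCAR-3 ovarian carcinoma resistant to standard drugs) under continuous exposure, read by sulforhodamine B or MTT. Drugs from DMSO stocks diluted in PBS pH 7.4, 10^1–10^-5 μg/mL half-log, DMSO ≤0.1%, 37 °C, 5% CO2. MTT: 6 days then 4 h dye, A570. SRB: 8 days, TCA fixation, 0.4% SRB stain, OD 564 nm. Six wells per concentration; IC50 averaged.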

L1210 [3] = assay: Antitumor activity against murine L1210 resistant cell line by using MTT assay; type: functional, cell-based; conditions: Mus musculus
[4] = Toxicity ratio of quotient of the IC50 in myocytes divided by the average IC50 for three tumor cell lines; type: cell-based; conditions: myocytes and three tumor cell lines; read-out: Toxicity ratio
Summary of the method: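 Calculated ratio: myocyte IC50 (neonatal rat heart cells, 1 h exposure, ATP/protein end point) divided by the mean IC50 across A375 melanoma, OVCAR-3 ovarian and sensitive L1210 leukemia cells under continuous exposure.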

Mus musculus [5] = assay: The percent increase in life span of compound was measured against P388 Leukemia in mice at a dose of 8 mg/kg on days 1,5 and 9; type: functional
Summary of the method: (§1)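 Standard NCI protocol: 10^6 freshly harvested P388 cells injected ip into 10 adult male DBA/2J mice on day 0; compound given ip on days 1, 5 and 9; control group of 10 mice given tumor cells and saline on the same days. %ILS = 100 × (treated − control lifespan)/control lifespan, using group median lifespans.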

Mus musculus [6] = assay: The percent increase in life span of compound was measured against P388 Leukemia in mice at a dose of 10 mg/kg on days 1,5 and 9; type: functional; summary of the method: as §1
Mus musculus [7] = assay: The percent increase in life span of compound was measured against P388 Leukemia cells in mice at a dose of 4 mg/kg on days 1,5 and 9; type: functional; summary of the method: as §1
WiDr [8] = assay: Activity against sensitive cell line of WiDr human colon tumor; type: functional, cell-based
Summary of the method: (§2)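 WiDr colon cells, sensitive line and a subline selected for resistance to mitoxantrone; MTT assay with continuous drug exposure. Compounds as hydrochlorides, dissolved in DMSO then serially diluted in PBS pH 7.4, 10^1–10^-5 μg/mL in half-log steps, DMSO ≤0.1% final.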

WiDr [9] = assay: Activity against resistant cell line of WiDr human colon tumor; type: functional, cell-based; summary of the method: as §2
Mus musculus [10] = assay: The percent increase in life span of compound was measured against P388 Leukemia cells in mice at a dose of 10 mg/kg on days 1,5 and 9; type: functional; summary of the method: as §1
Mus musculus [11] = assay: The percent increase in life span of compound was measured against P388 Leukemia in mice at a dose of 15 mg/kg on days 1,5 and 9; type: functional; summary of the method: as §1
Mus musculus [12] = assay: The percent increase in life span of compound was measured against P388 Leukemia cells in mice at a dose of 5 mg/kg on days 1,5 and 9; type: functional
Mus musculus [13] = assay: The percent increase in life span of compound was measured against P388 Leukemia cells in mice at a dose of 4.5 mg/kg on days 1,5 and 9; type: functional; summary of the method: as §1
Mus musculus [14] = assay: The percent increase in life span of compound was measured against P388 Leukemia cells in mice at a dose of 1.6 mg/kg on days 1,5 and 9; type: functional; summary of the method: as §1

IC50 (L1210 [2]) [nM]	IC50 (OVCAR-3) [nM]	IC50 (L1210 [3]) [nM]	Structure (SMILES)	Cardiotoxicity [1] [µM]	selectivity ratio [4]	ILS at 8 mg/kg (Mus musculus [5]) [%]	ILS at 10 mg/kg (Mus musculus [6]) [%]	ILS at 4 mg/kg (Mus musculus [7]) [%]	IC50 (WiDr [8]) [nM]	IC50 (WiDr [9]) [nM]	ILS at 10 mg/kg (Mus musculus [10]) [%]	ILS at 15 mg/kg (Mus musculus [11]) [%]	ILS at 5 mg/kg (Mus musculus [12]) [%]	ILS at 4.5 mg/kg (Mus musculus [13]) [%]	ILS at 1.6 mg/kg (Mus musculus [14]) [%]
114	13	170	CC(=O)Nc1ccc2c3c4c(cccc4cc2c1)C(=O)N(CCN(C)C)C3=O	0.487	7.7										
5.4	12	7.9	CN(C)CCN1C(=O)c2c(N)ccc3cc4ccccc4c(c23)C1=O	0.434	48										
49	49	219	CC(=O)Nc1ccc2cc3cccc4c3c(c2c1)C(=O)N(CCN(C)C)C4=O	7.786	120				9	50					
6780	9480	6780	CN(C)CCN1C(=O)c2cccc3cc4c(N)cccc4c(c23)C1=O	> 81.3	> 6.7										
862	493	172	CN(C)CCN1C(=O)c2c(NC(=O)C(C)(C)C)ccc3cc4ccccc4c(c23)C1=O	> 24.63	> 25										
2.7	14	16	CN(C)CCN1C(=O)c2cccc3cc4cc(N)ccc4c(c23)C1=O	0.813	39										
678	1760	678	CN(C)CCN1C(=O)c2cccc3cc4cccc(N)c4c(c23)C1=O	27.1	24										
50	50	20	CN(C)CCN1C(=O)c2cccc3cc4c([N+](=O)[O-])cccc4c(c23)C1=O	0.65	14										
23	226	50	CN(C)CCN1C(=O)c2cccc3cc4cccc([N+](=O)[O-])c4c(c23)C1=O	8.647	80										
6.2	20	15	CN(C)CCN1C(=O)c2cc(N)cc3cc4ccccc4c(c23)C1=O	1.724	101										
19	61	73	CC(=O)Nc1cc2c3c(c4ccccc4cc3c1)C(=O)N(CCN(C)C)C2=O	0.177	3.5										
487	730	487	CC(=O)Nc1c2ccccc2c2c3c(cccc13)C(=O)N(CCN(C)C)C2=O	> 24.331	> 37										
608	608	560	CC(=O)Nc1ccc2cc3ccccc3c3c2c1C(=O)N(CCN(C)C)C3=O	> 24.331	> 33										
243	2430	2430	CC(=O)Nc1cccc2cc3cccc4c3c(c12)C(=O)N(CCN(C)C)C4=O	> 22.5	> 13.2										
44	33	15	CN(C)CCN1C(=O)c2cc(NC(=O)C(C)(C)C)cc3cc4ccccc4c(c23)C1=O	0.662	9.5										
200	150	200	CN(C)CCN1C(=O)c2cccc3cc4ccc(NC(=O)C(C)(C)C)cc4c(c23)C1=O	11.025	55										
5.4	68	27	CN(C)CCN1C(=O)c2ccc(N)c3cc4ccccc4c(c23)C1=O	1.486	20										
			CN(C)CCN1C(=O)c2cccc3cc(N)cc(c23)C1=O [AMONAFIDE]	48.4	30						45	88			
			CN(C)CCN1C(=O)c2cccc3cc4ccccc4c(c23)C1=O [AZONAFIDE]	1.983	44		63		10	15		79	25		

Structure (SMILES)	IC50 (L1210 [2]) [nM]	IC50 (OVCAR-3) [nM]	IC50 (L1210 [3]) [nM]	Cardiotoxicity [1] [µM]	selectivity ratio [4]	ILS at 8 mg/kg (Mus musculus [5]) [%]	ILS at 10 mg/kg (Mus musculus [6]) [%]	ILS at 4 mg/kg (Mus musculus [7]) [%]	IC50 (WiDr [8]) [nM]	IC50 (WiDr [9]) [nM]	ILS at 10 mg/kg (Mus musculus [10]) [%]	ILS at 15 mg/kg (Mus musculus [11]) [%]	ILS at 5 mg/kg (Mus musculus [12]) [%]	ILS at 4.5 mg/kg (Mus musculus [13]) [%]	ILS at 1.6 mg/kg (Mus musculus [14]) [%]
CN(C)CCN1C(=O)c2cccc3cc4ccc(N)cc4c(c23)C1=O	2.5	20	2.7	0.943	34	73	109	27	5.5	18					
COc1cccc2c1C(=O)c1c(O)c3c(c(O)c1C2=O)C[C@@](O)(C(=O)CO)C[C@@H]3O[C@H]1C[C@H](N)[C@H](O)[C@H](C)O1 [DOXORUBICIN]	35	35	3880	11.064	181									113	
O=C1c2c(O)ccc(O)c2C(=O)c2c(NCCNCCO)ccc(NCCNCCO)c21 [MITOXANTRONE]	5	5.8	39	7.737	387				10	1400					200

Source: ChEMBL document CHEMBL1128275, “Amino-substituted 2-[2'-(dimethylamino)ethyl]-1,2-dihydro-3H- dibenz[de,h]isoquinoline-1,3-diones. Synthesis, antitumor activity, and quantitative structure--activity relationship” (J Med Chem, 1995)
